This passage reports AC50 results from PubChem BioAssay AID623985 (Broad Institute, 2012).

For this experiment, the target named is PvdQ acylase (Pseudomonas aeruginosa). The experiment is described as follows: PvdQ acylase enzyme activity blockers – biochemical, fluorescence, plate reader, dry powder, set 2, dose response (AID 623985). Particulars: purified PvdQ, 4-MU laurate fluorescence, 60 min. Put shortly:
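Material: purified P. aeruginosa PvdQ; Quantity: 0.02 µM PvdQ; Medium: 50 mM Tris pH 8.0, 50 mM NaCl, 0.2 mM TCEP, Triton X-100; Reagent: 4-methylumbelliferone laurate substrate at 0.8 mM final; Timing: 30 min pre-incubation plus 60 min reaction, room temperature; Technique: 4-methylumbelliferone fluorescence, excitation 303–367 nm, emission 440–460 nm.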
For `CCCCC(C#N)c1ccc(Cl)cc1F` (stereo unspecified), the concentration at half-maximal activity (AC50) (commonly the concentration giving half of the maximal activity seen) is 0.315 µM.

Regarding `CCCC(C#N)c1ccc(Cl)cc1` (stereo unspecified), the concentration at half-maximal activity (AC50) is 0.293 µM.

`CCCCC(C#N)c1ccc(F)cc1` (stereo unspecified): the AC50 was 0.0455 µM. To `N#CC(c1ccc(C(F)(F)F)c(Cl)n1)c1ccc(Cl)cc1F` (stereo unspecified) belongs 0.484 µM; to `N#CC(c1ccc(Cl)cc1)c1cccc(Cl)n1` (stereo unspecified), 0.0179 µM. To `N#CC(c1ccc(Cl)cc1)c1cccc(C(F)(F)F)n1` (stereo unspecified) belongs 0.00416 µM. To `N#CC(c1ccc(Cl)cc1)c1ccc(C(F)(F)F)cn1` (stereo unspecified) belongs 0.171 µM. In the case of `N#Cc1cccc(C(C#N)c2ccc(Cl)cc2Cl)n1` (stereo unspecified), the AC50 is 0.303 µM. To `CCCCC(C#N)c1ccc(Cl)cc1Cl` (stereo unspecified) belongs 0.281 µM.

As for `N#CC(c1ccc(Cl)cc1)c1ccc(Cl)cn1` (stereo unspecified), the AC50 is 0.0733 µM. To `Cc1ccc(C(C#N)c2ccc(Cl)cc2)nc1C#N` (stereo unspecified) belongs 0.0697 µM; to `N#CC(CC1CC1)c1ccc(Cl)cc1` (stereo unspecified), 0.133 µM.

Take `N#CC(c1ccc(Cl)cc1)c1ncccc1Cl` (stereo unspecified): the AC50 is less than 0.003 µM. Then `N#CC(c1ccc(Cl)cc1)c1ccc(C(F)(F)F)c(Cl)n1` (stereo unspecified), with 0.609 µM; and `N#CC(c1cccc(C(F)(F)F)n1)c1ccccc1OC(F)(F)F` (stereo unspecified), with 0.376 µM.

For `CC(C)CC(C#N)c1ccc(Cl)cc1` (stereo unspecified), the AC50 was 0.203 µM. `N#CC(c1ccc(C(F)(F)F)c(Cl)n1)c1ccccc1OC(F)(F)F` (stereo unspecified): the AC50 is 0.597 µM. As for `CC(C#N)(c1ccc(Cl)cc1)c1ccc(C(F)(F)F)cn1` (stereo unspecified), the AC50 is 1.23 µM. To `Cc1ccc(C(C#N)c2ccc(Cl)cc2)nc1` (stereo unspecified) belongs 0.15 µM; to `N#CC(c1ccc(F)cc1)c1ccc(C(F)(F)F)c(Cl)n1` (stereo unspecified), 0.548 µM. As for `N#CC(c1ccc(C(F)(F)F)c(Cl)n1)c1ccc(Cl)cc1Cl` (stereo unspecified), the AC50 is 2.44 µM. To `N#Cc1ccc(C(C#N)c2ccc(Cl)cc2)nc1` (stereo unspecified) belongs 1.31 µM; to `N#CC(c1cccc(Cl)n1)c1ccc(Cl)cc1Cl` (stereo unspecified), 0.17 µM; to `N#CC(c1ccc(C(F)(F)F)cc1)c1ccc(C(F)(F)F)c(Cl)n1` (stereo unspecified), 2.95 µM. Regarding `N#Cc1cccc(C(C#N)c2ccccc2OC(F)(F)F)n1` (stereo unspecified), the concentration at half-maximal activity (AC50) was 0.227 µM. With `N#CC(c1ccc(C(F)(F)F)cc1)c1cccc(Cl)n1` (stereo unspecified), the AC50 was 0.357 µM. Then `N#CC(c1ccc(C(F)(F)F)cc1)c1cccc(C(F)(F)F)n1` (stereo unspecified), with 0.027 µM; and `N#CC(c1cccc(C(F)(F)F)n1)c1ccc(Cl)cc1F` (stereo unspecified), with less than 0.003 µM; and `Cc1ccc(C(C#N)c2ccc(F)cc2)nc1C#N` (stereo unspecified), with 0.0966 µM. As to `N#Cc1cccc(C(C#N)c2ccc(Cl)cc2)n1` (stereo unspecified), the AC50 was 0.0606 µM. Then `N#Cc1ccc(C(C#N)c2ccc(Cl)cc2Cl)nc1` (stereo unspecified), with 1.94 µM. Then `N#CC(c1ccc(Cl)cc1Cl)c1ncccc1Cl` (stereo unspecified), with 0.141 µM; and `N#Cc1cccc(C(C#N)c2ccc(Cl)cc2F)n1` (stereo unspecified), with 0.0467 µM; and `Cc1cccc(C(C#N)c2ccc(Cl)cc2)n1` (stereo unspecified), with 0.162 µM. For `N#CC(c1cccc(Cl)n1)c1ccccc1OC(F)(F)F` (stereo unspecified), the AC50 is 0.754 µM. To `COc1cccc(C(C#N)c2ccc(F)cc2)n1` (stereo unspecified) belongs 0.124 µM. Then `N#CC(c1ccc(F)cc1)c1cccc(C(F)(F)F)n1` (stereo unspecified), with 0.00502 µM; and `CCCCC(C#N)c1ccc(C(F)(F)F)cc1` (stereo unspecified), with 1.59 µM. Then `N#CC(c1cccc(Cl)n1)c1ccc(Cl)cc1F` (stereo unspecified), with 0.0224 µM; and `CCCCC(C#N)c1ccc(Cl)cc1` (stereo unspecified), with 0.0569 µM; and `Cc1ccc(C(C#N)c2ccccc2OC(F)(F)F)nc1C#N` (stereo unspecified), with 0.328 µM.
